Measurements: ChEMBL document CHEMBL1140384, “Synthesis and structure-activity relationships of suramin-derived P2Y11 receptor antagonists with nanomolar potency” (J Med Chem, 2005)

Legend:
P2Y purinoceptor 2 = P2Y purinoceptor 2 (Homo sapiens, UniProt P41231); test: Inhibitory concentration against P2Y2 receptor expressed in 1321N1 astrocytoma Cells; (n=3)
P2X purinoceptor 1 [1] = biological target: P2X purinoceptor 1 (Rattus norvegicus, UniProt P47824); test: Inhibitory concentration against rat P2X purinoceptor 1 expressed in Xenopus laevis oocytes; assay type: functional, cell-based, Oocyte
How it was run: (§1)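 Two-electrode voltage clamp on Xenopus laevis oocytes expressing recombinant rat or human P2X subtypes, recording receptor-mediated currents. IC50 values came from nonlinear least-squares Hill fits to pooled concentration-inhibition data; mean ± SEM from at least three experiments.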

[2] = biological target: P2X purinoceptor 4 (Rattus norvegicus) (UniProt P51577); test: Inhibitory concentration against rat P2X purinoceptor 4 expressed in Xenopus laevis oocytes
P2Y purinoceptor 11 [3] = biological target: T1, P2Y purinoceptor 11 (Homo sapiens, UniProt Q96G91); test: Inhibitory concentration against P2Y11 receptor expressed in 1321N1 astrocytoma Cells; (n=7)
T1 sequence (Q96G91 whole entry): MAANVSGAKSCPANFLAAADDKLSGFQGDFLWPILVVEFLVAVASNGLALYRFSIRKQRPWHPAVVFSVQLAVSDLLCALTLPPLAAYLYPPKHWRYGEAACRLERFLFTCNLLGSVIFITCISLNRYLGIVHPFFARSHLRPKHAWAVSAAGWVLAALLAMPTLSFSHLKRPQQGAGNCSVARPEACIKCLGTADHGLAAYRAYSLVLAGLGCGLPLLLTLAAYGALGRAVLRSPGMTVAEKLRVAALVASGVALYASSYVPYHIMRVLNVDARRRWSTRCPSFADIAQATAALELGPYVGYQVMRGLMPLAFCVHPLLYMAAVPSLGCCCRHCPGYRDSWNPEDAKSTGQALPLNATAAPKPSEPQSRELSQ
How it was run: (§2)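 Human P2Y11 stably expressed in 1321N1 astrocytoma cells (G418 selection), loaded with Oregon Green 488 BAPTA-1/AM (3 µM, 60 min, 25 °C) in Krebs-HEPES. Compound preincubated 30 min at 37 °C before injection of 1 µM ATPγS. Ca2+ fluorescence read at ex 485/em 520 nm for 30 s. IC50 from concentration-inhibition curves; independent experiments each run in triplicate.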

P2Y purinoceptor 11 [4] = biological target: T1, P2Y purinoceptor 11; test: Inhibitory concentration against P2Y purinoceptor 11 expressed in 1321N1 astrocytoma cells; n=7; assay type: cell-based; how it was run: as §2
[5] = biological target: T2, P2Y purinoceptor 11 (Homo sapiens) (UniProt Q96G91); test: Percent inhibition of agonist-induced calcium mobilization at P2Y purinoceptor 11 recombinantly expressed in human 1321N1 astrocytoma cells at 100 uM dose
T2 sequence (whole entry): T1 sequence (Q96G91 whole entry)

P2X purinoceptor 1 [6] = biological target: T3, P2X purinoceptor 1 (Homo sapiens, UniProt P51575); test: Inhibitory concentration against human P2X purinoceptor 1 expressed in Xenopus laevis oocytes; assay type: functional, cell-based, Oocyte; how it was run: as §1
T3 sequence (P51575 whole entry): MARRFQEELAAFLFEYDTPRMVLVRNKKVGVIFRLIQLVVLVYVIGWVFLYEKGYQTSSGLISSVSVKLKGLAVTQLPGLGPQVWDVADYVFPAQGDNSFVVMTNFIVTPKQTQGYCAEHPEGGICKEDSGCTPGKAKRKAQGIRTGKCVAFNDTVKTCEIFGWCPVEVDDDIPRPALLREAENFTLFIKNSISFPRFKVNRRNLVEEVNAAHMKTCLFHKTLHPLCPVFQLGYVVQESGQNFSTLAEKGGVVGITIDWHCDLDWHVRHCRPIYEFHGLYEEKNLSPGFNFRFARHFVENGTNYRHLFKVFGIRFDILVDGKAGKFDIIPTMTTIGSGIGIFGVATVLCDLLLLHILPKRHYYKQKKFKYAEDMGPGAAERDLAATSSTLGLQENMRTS

P2Y purinoceptor 1 = P2Y purinoceptor 1 (Homo sapiens, UniProt P47900); test: Inhibitory concentration against P2Y purinoceptor 1 expressed in 1321N1 astrocytoma Cells; (n=3)
[7] = biological target: T2, P2Y purinoceptor 11 (Homo sapiens); test: Relative potency was measured against P2Y purinoceptor 11; assay type: functional
P2X purinoceptor 4 = biological target: T4, P2X purinoceptor 4 (Rattus norvegicus, UniProt P51577); test: Inhibitory concentration against rat P2X purinoceptor 4 expressed in Xenopus laevis oocytes; assay type: functional, cell-based, Oocyte; how it was run: as §1
T4 sequence (P51577 whole entry): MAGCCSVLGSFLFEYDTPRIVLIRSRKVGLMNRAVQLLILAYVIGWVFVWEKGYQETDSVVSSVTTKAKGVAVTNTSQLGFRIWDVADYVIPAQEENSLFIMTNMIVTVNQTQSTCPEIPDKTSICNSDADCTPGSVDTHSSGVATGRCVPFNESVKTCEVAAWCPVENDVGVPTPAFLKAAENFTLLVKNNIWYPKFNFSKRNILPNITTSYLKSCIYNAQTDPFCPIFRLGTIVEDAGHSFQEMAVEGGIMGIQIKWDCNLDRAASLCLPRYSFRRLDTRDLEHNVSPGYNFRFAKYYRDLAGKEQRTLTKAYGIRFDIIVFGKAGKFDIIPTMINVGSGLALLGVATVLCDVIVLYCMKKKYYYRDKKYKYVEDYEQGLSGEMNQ

P2X purinoceptor 3 = biological target: T5, P2X purinoceptor 3 (Homo sapiens, UniProt P56373); test: Inhibitory concentration against human P2X purinoceptor 3 expressed in Xenopus laevis oocytes; assay type: functional, cell-based, Oocyte; how it was run: as §1
T5 sequence (P56373 whole entry): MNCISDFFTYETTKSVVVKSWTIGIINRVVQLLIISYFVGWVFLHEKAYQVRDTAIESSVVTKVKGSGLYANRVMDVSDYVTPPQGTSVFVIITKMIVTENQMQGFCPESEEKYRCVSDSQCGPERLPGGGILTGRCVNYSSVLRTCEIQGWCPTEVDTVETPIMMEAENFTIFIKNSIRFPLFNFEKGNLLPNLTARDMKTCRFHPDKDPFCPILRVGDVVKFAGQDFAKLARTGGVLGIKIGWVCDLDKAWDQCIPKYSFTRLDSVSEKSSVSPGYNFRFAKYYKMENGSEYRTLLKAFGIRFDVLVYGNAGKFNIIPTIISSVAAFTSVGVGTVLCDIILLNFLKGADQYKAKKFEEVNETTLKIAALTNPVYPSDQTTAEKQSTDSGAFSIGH

P2X purinoceptor 2 = biological target: T6, P2X purinoceptor 2 (Rattus norvegicus, UniProt P49653); test: Inhibitory concentration against rat P2X purinoceptor 2 expressed in Xenopus laevis oocytes; assay type: functional, cell-based, Oocyte; how it was run: as §1
T6 sequence (P49653 whole entry): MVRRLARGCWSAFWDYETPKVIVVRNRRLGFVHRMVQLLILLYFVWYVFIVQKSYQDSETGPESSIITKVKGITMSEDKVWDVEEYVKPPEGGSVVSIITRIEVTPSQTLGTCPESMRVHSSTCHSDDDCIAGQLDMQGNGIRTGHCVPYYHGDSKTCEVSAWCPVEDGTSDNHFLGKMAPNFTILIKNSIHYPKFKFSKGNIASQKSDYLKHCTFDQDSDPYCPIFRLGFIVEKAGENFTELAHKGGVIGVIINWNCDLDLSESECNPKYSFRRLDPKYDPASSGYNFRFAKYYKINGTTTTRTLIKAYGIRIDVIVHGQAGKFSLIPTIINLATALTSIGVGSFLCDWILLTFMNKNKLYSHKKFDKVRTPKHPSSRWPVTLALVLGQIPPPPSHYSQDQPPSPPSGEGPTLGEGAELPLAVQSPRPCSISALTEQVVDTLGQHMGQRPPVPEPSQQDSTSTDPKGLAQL

P2Y purinoceptor 1, sequence (P47900 whole entry): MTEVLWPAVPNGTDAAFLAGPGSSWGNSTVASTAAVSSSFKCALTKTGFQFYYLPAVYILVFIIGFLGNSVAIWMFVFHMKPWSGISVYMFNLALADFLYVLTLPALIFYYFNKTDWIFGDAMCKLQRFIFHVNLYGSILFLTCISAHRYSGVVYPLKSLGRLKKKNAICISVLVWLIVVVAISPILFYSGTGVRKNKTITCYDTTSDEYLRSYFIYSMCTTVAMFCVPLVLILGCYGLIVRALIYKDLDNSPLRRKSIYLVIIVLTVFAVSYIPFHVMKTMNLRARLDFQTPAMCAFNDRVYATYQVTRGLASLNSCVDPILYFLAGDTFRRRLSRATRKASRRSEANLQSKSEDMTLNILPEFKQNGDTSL
P2Y purinoceptor 2, sequence (P41231 whole entry): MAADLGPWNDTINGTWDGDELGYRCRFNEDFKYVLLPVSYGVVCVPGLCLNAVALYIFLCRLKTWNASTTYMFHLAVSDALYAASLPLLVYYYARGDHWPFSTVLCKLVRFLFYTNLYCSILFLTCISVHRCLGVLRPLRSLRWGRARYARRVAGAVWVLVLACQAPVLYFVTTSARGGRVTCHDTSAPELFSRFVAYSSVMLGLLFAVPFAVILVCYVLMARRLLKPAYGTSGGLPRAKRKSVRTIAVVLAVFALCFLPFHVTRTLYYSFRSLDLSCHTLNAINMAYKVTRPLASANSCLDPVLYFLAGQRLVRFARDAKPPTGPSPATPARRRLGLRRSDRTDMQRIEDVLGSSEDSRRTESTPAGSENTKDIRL
P2X purinoceptor 1 (Rattus norvegicus, UniProt P47824), sequence (P47824 whole entry, looked up): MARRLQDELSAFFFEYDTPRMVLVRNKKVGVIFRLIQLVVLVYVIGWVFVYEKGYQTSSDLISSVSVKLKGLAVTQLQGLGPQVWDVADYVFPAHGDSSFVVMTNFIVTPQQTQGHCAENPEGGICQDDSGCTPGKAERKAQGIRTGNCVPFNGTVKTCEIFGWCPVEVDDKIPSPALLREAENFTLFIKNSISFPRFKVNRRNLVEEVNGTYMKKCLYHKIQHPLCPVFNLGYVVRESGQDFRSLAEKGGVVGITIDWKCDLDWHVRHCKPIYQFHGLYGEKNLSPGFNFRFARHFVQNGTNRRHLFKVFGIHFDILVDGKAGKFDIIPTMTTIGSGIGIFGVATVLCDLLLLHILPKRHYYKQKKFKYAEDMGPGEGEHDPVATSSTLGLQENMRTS

For `O=C(Nc1cccc(C(=O)Nc2cc(C(=O)Nc3ccc(S(=O)(=O)O)c4cc(S(=O)(=O)O)cc(S(=O)(=O)O)c34)ccc2F)c1)Nc1cccc(C(=O)Nc2cc(C(=O)Nc3ccc(S(=O)(=O)O)c4cc(S(=O)(=O)O)cc(S(=O)(=O)O)c34)ccc2F)c1`, the IC50 (P2Y purinoceptor 2) was 170 µM, the IC50 (P2X purinoceptor 1 [1]) was 0.0813 µM and the IC50 [2] was > 1 µM. The IC50 (P2Y purinoceptor 11 [3]) was 0.457 µM, the Ki (P2Y purinoceptor 11 [4]) was 0.0447 µM and the inhibition [5] was 96.6%. The IC50 (P2X purinoceptor 1 [6]) was 0.0631 µM, the IC50 (P2Y purinoceptor 1) was 1820 µM and the Rel potency [7] was 100. The IC50 (P2X purinoceptor 4) was > 1 µM, the IC50 (P2X purinoceptor 3) was 0.355 µM and the IC50 (P2X purinoceptor 2) was 0.138 µM.
